By Cmax is commonly meant the peak of the concentration-time curve. Broadly, the AUC is the area under the concentration-time curve, a measure of exposure. A lower AUC goes with less exposure.

Experimental findings from ChEMBL document CHEMBL1142163 (Antimicrob Agents Chemother, 2007) are described below.

The nature of data set [1]: Cmax in leukemic neutropenic patient with pulmonary aspergillosis at 300 mg twice daily, po. Format: ADME, organism-based. Further details: dose 300 mg, route oral. The settings on record: human, in vivo. In a few lines:
(§1)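 Patients' citrated blood drawn just before and 2, 4, 6 and 12 h after a dose on days 2, 7 and 14 of therapy. Plasma was analysed by HPLC: acetonitrile precipitation, C18 column, UV detection at 255 nm. AUC over the 0–12 h dosing interval used the linear trapezoidal rule during rise and the log trapezoidal rule during decay. Cmax and trough were summarised descriptively.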

Data set [2] is described as follows: Cmax in leukemic patient with pulmonary aspergillosis at 200 mg twice daily, po on day 14. Particulars: human, in vivo. Further details: dose 200 mg, route oral. Format: ADME, organism-based. The gist of the method: as §1
A short description of data set [3]: Cmax in leukemic patient with pulmonary aspergillosis at 200 mg twice daily, po on day 7. The format is ADME, organism-based. Further details: dose 200 mg, route oral. Particulars: human, in vivo. In a few lines:
as §1

Data set [4] can be described thus: AUC in leukemic neutropenic patient with pulmonary aspergillosis at 300 mg twice daily, po on day 7. The format is ADME, organism-based. The settings on record: human, plasma. The gist of the method: as §1
For data set [5], the system named is Homo sapiens. As to the kind of experiment: Trough concentration in leukemic patient with pulmonary aspergillosis at 200 mg twice daily, po on day 14. Format: ADME, organism-based. Particulars: in vivo. In a few lines: as §1
Data set [6] relates to Candida albicans. The data set can be described thus: Growth inhibition of Candida albicans mutant DSY2621 at 0.2 to 25 mg/L. The format is functional. In a few lines: (§2)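 Agar-well diffusion bioassay. Overnight YPD culture at 35°C was diluted to 1.5 x 10^7 CFU/ml inoculum. Agar contained yeast nitrogen base, glucose and phosphate buffer pH 5.5. Wells held 25 µl spiked plasma standards (8 points, 0.2–25 mg/liter). Plates stood 2 h at 4°C for diffusion, then 14 h at 35°C. Inhibition zones: four diameters by caliper.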

The next data set deals with Kluyveromyces marxianus. As to the kind of experiment: Growth inhibition of Candida kefyr B11501 at 0.2 to 25 mg/L. Format: functional. In a few lines: as §2
For data set [7], the system named is Homo sapiens. The data set can be described thus: Trough concentration in leukemic patient with pulmonary aspergillosis at 200 mg twice daily, po on day 7. The format is ADME, organism-based. Particulars: in vivo. In a few lines: as §1
Data set [8] in a line: AUC in leukemic patient with pulmonary aspergillosis at 200 mg twice daily, po on day 14. Format: ADME, organism-based. The settings on record: human, plasma. In a few lines: as §1
Data set [9] has as its system Homo sapiens. As to the kind of experiment: Trough level in leukemic neutropenic patient with pulmonary aspergillosis at 300 mg twice daily, po. The format is ADME, organism-based. Particulars: in vivo. In a few lines:
as §1

Data set [10] is described as follows: AUC in leukemic patient with pulmonary aspergillosis at 200 mg twice daily, po on day 7. The format is ADME, organism-based. The settings on record: human, plasma. In a few lines: as §1
Data set [11] can be described thus: Cmax in patient with invasive mycoses on day 1. The format is ADME, organism-based. The settings on record: human, in vivo.
Data set [12] relates to Candida albicans. As to the kind of experiment: Growth inhibition of Candida albicans ATCC 95020 at 0.2 to 25 mg/L. Format: functional. The gist of the method:
as §2

Data set [13] in a line: AUC in leukemic neutropenic patient with pulmonary aspergillosis at 300 mg twice daily, po on day 1. Format: ADME, organism-based. Particulars: human, plasma.
The species entered for data set [14] is Homo sapiens. The data set can be described thus: Trough level in patient with invasive mycoses on day 1. Format: ADME, organism-based. The settings on record: in vivo.

Turning to `C[C@@H](c1ncncc1F)[C@](O)(Cn1cncn1)c1ccc(F)cc1F` [VORICONAZOLE], the maximum concentration (Cmax) in data set [1] was 4300 ng/mL; in data set [2], 300 ng/mL; in [3] it was 1900 ng/mL; in [11], 6000 ng/mL. Moreover, the AUC in [4] was determined as 40500 ng·h/mL; in data set [8], 2900 ng·h/mL; in [10], 12900 ng·h/mL; in data set [13], 43000 ng·h/mL. Further, the Cmin amounted to 200 ng/mL in the data set with Homo sapiens [5], 500 ng/mL in the data set on Homo sapiens [7], 2600 ng/mL in the data set on Homo sapiens [9] and 3000 ng/mL in the data set filed under Homo sapiens [14]. The values for the Inhibition in the data set on Candida albicans [6], in the data set on Kluyveromyces marxianus and in the data set with Candida albicans [12] were 17 mm, 23 mm and 21 mm, respectively.
